Data taken from EPA's CvTdb concentration-time database.

Legend:
[1] = tested on: Rat; test: concentration in thymus after dosing; conditions: 10 min; dosed: Bis 2-Chloroethoxy Methane; 20 mg/kg; iv; Male; F344
[2] = tested on: Rat; test: concentration in plasma after dosing; conditions: 6 h; dosed: Bis 2-Chloroethoxy Methane; 20 mg/kg; iv; Female; F344
[3] = tested on: Rat; test: concentration in thymus after dosing; conditions: 3 h; dosed: Bis 2-Chloroethoxy Methane; 20 mg/kg; iv; Female; F344
[4] = tested on: Rat; test: concentration in brain after dosing; conditions: 12 h; dosed: Fluorotelomer alcohol 8+2; 24 mg/kg; oral; Male; Harlan Sprague Dawley
[5] = tested on: Rat; test: concentration in liver after dosing; conditions: 0.5 h; dosed: Fluorotelomer alcohol 8+2; 24 mg/kg; oral; Male; Harlan Sprague Dawley
[6] = tested on: Rat; test: concentration in plasma after dosing; conditions: dosed: Fluorotelomer alcohol 8+2, 24 mg/kg, oral, Male, Harlan Sprague Dawley
[7] = tested on: Rat; test: concentration in plasma after dosing; conditions: 5 min; dosed: Fluorotelomer alcohol 8+2; 12 mg/kg; iv; Male; F344
[8] = tested on: Rat; test: concentration in brain after dosing; conditions: 864 h; dosed: Perfluorodecanoic acid; 10 mg/kg; oral; Male; Harlan Sprague Dawley
[9] = tested on: Rat; test: concentration in liver after dosing; conditions: 3360 h; dosed: Perfluorodecanoic acid; 10 mg/kg; oral; Male; Harlan Sprague Dawley
[10] = tested on: Rat; test: concentration in plasma after dosing; conditions: dosed: Perfluorodecanoic acid, 2 mg/kg, iv, Male, F344
[11] = tested on: Rat; test: concentration in plasma after dosing; conditions: 22 h; dosed: Primidone; 80 mg/kg; oral; Male; F344
[12] = tested on: Rat; test: concentration in liver after dosing; conditions: 10 h; dosed: Thiodiglycolic Acid; 20 mg/kg; iv; Female; Harlan Sprague Dawley
[13] = tested on: Rat; test: concentration in liver after dosing; conditions: 5.333 h; dosed: Thiodiglycolic Acid; 20 mg/kg; iv; Female; Harlan Sprague Dawley
[14] = tested on: Rat; test: concentration in thymus after dosing; conditions: 5.333 h; dosed: Thiodiglycolic Acid; 20 mg/kg; iv; Male; Harlan Sprague Dawley
[15] = tested on: Rat; test: concentration in plasma after dosing; conditions: 2 h; dosed: Thiodiglycolic Acid; 20 mg/kg; iv; Male; Harlan Sprague Dawley
[16] = tested on: Rat; test: concentration in plasma after dosing; conditions: 10 min; dosed: dichloroacetic acid; 10 mg/kg; iv; Male; F344
[17] = tested on: dog; conditions: dosed: tetrachloroethylene, 142 ppm, inhalation, duration: 4 hr, male, beagle
In short: (§1)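 Data points giving concentration or amount against time came from published in vivo toxicokinetic studies and from two structured collections. PubMed searching, classifier screening and manual review located the studies. Most points were digitised from plot screenshots using WebPlotDigitizer, the rest were copied from tables, and all keep their reported units.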

[18] = tested on: human; conditions: dosed: trichloroethylene, 100 ppm, inhalation, duration: 4 hr, person
In short: as §1

[19] = tested on: human; test: concentration in blood after dosing; negative times count back from the end of exposure; conditions: dosed: trichloroethylene, inhalation
In short: as §1

ClCCOCOCCCl [Bis 2-Chloroethoxy Methane]
Conditions	concentration in plasma [ng/mL]	concentration in thymus [ng/g]
[1]	–	34400
[2]	17.6	–
[3]	–	448

OCCC(F)(F)C(F)(F)C(F)(F)C(F)(F)C(F)(F)C(F)(F)C(F)(F)C(F)(F)F [Fluorotelomer alcohol 8+2]
Conditions	concentration in brain [ng/g]	concentration in liver [ng/g]	concentration in plasma [ng/mL]
[4]	221	–	–
[5]	–	7210	–
[7]	–	–	24300

[6]
Conditions	concentration in plasma [ng/mL]
5 min	8.46
9 h	44.8

O=C(O)C(F)(F)C(F)(F)C(F)(F)C(F)(F)C(F)(F)C(F)(F)C(F)(F)C(F)(F)C(F)(F)F [Perfluorodecanoic acid]
Conditions	concentration in brain [ng/g]	concentration in liver [ng/g]
[8]	867	–
[9]	–	6930

[10]
Conditions	concentration in plasma [ng/mL]
12 h	6270
1200 h	874

CCC1(c2ccccc2)C(=O)NC(=O)NC1=O [Phenobarbital]
Conditions	concentration in plasma [ng/mL]
[11]	2870

O=C(O)CSCC(=O)O [Thiodiglycolic Acid]
Conditions	concentration in liver [ng/g]	concentration in plasma [ng/mL]	concentration in thymus [ng/g]
[12]	1650	–	–
[13]	2510	–	–
[14]	–	–	471
[15]	–	934	–

O=C(O)C(Cl)Cl [dichloroacetic acid]
Conditions	concentration in plasma [ng/mL]
[16]	8110

O=C(O)C(Cl)(Cl)Cl [trichloroacetic acid]
Conditions	amount in urine after dosing [mg]
[17], 22 h	8.68
[17], 46 h	3
[17], 70 h	1.93
[18], 1 h	0.21
[18], 2 h	0.25
[18], 4 h	0.57
[18], 8 h	2.37
[18], 12 h	1.32
[18], 16 h	0.93
[18], 24 h	2.15
[18], 36 h	4.32
[18], 48 h	8.17
[18], 60 h	7.79
[18], 72 h	7.83
[18], 84 h	6.95
[18], 96 h	4.34
[18], 108 h	4.56
[18], 120 h	3.32
[18], 132 h	3.23
[18], 144 h	4
[18], 156 h	2.44
[18], 168 h	1.44
[18], 180 h	2.55

concentration in blood [mg/kg], [19], duration: 2 hr - 20 min
Conditions	0 h	0.5 h	1 h	1.5 h	2 h	21 h
1348 mg	3	3.5	3.7	4.1	4.5	13.3
1681 mg	2.8	3.6	3.9	4.5	5.2	13.6
3907 mg	3	3.9	4.5	5.3	5.4	17.8

[19]
Conditions	concentration in blood
-1.833 h, 1348 mg, duration: 2 hr - 20 min, during exposure	0.6 mg/kg
-1.833 h, 1681 mg, duration: 2 hr - 20 min, during exposure	0.4 mg/kg
-1.833 h, 3907 mg, duration: 2 hr - 20 min, during exposure	0.7 mg/kg
-1 h, 1348 mg, duration: 2 hr - 20 min, during exposure	1.4 mg/kg
-1 h, 1681 mg, duration: 2 hr - 20 min, during exposure	1.1 mg/kg
-1 h, 3907 mg, duration: 2 hr - 20 min, during exposure	1.6 mg/kg
-0.5 h, 1348 mg, duration: 2 hr - 20 min, during exposure	2.3 mg/kg
-0.5 h, 1681 mg, duration: 2 hr - 20 min, during exposure	1.7 mg/kg
-0.5 h, 3907 mg, duration: 2 hr - 20 min, during exposure	2.3 mg/kg
0.1859 h, 100 ppm, duration: 4 hr, person	3830 ng/mL
0.2626 h, 100 ppm, duration: 4 hr, person	3950 ng/mL
0.4953 h, 100 ppm, duration: 4 hr, person	4150 ng/mL
0.7295 h, 100 ppm, duration: 4 hr, person	3520 ng/mL
1.042 h, 100 ppm, duration: 4 hr, person	4390 ng/mL
2.008 h, 100 ppm, duration: 4 hr, person	4230 ng/mL
2.056 h, 100 ppm, duration: 4 hr, person	4950 ng/mL
4.002 h, 100 ppm, duration: 4 hr, person	5130 ng/mL
4.087 h, 100 ppm, duration: 4 hr, person	5830 ng/mL
5.968 h, 100 ppm, duration: 4 hr, person	6280 ng/mL
6.071 h, 100 ppm, duration: 4 hr, person	5770 ng/mL
8.056 h, 100 ppm, duration: 4 hr, person	6100 ng/mL
8.086 h, 100 ppm, duration: 4 hr, person	6680 ng/mL
10.05 h, 100 ppm, duration: 4 hr, person	6680 ng/mL
10.13 h, 100 ppm, duration: 4 hr, person	7050 ng/mL
12.03 h, 100 ppm, duration: 4 hr, person	7200 ng/mL
12.16 h, 100 ppm, duration: 4 hr, person	7480 ng/mL
14.01 h, 100 ppm, duration: 4 hr, person	7110 ng/mL
14.05 h, 100 ppm, duration: 4 hr, person	7820 ng/mL
16 h, 100 ppm, duration: 4 hr, person	7960 ng/mL
16.01 h, 100 ppm, duration: 4 hr, person	7740 ng/mL
17.81 h, 100 ppm, duration: 4 hr, person	8690 ng/mL
17.98 h, 100 ppm, duration: 4 hr, person	7930 ng/mL
41.89 h, 100 ppm, duration: 4 hr, person	8480 ng/mL
44.06 h, 100 ppm, duration: 4 hr, person	9620 ng/mL
65.95 h, 100 ppm, duration: 4 hr, person	6780 ng/mL
67.63 h, 100 ppm, duration: 4 hr, person	7420 ng/mL
89.84 h, 100 ppm, duration: 4 hr, person	6470 ng/mL
91.02 h, 100 ppm, duration: 4 hr, person	5310 ng/mL
324 s, 100 ppm, duration: 4 hr, person	3160 ng/mL

[19], 100 ppm, duration: 4 hr, person, during exposure
Conditions	concentration in blood [ng/mL]
-3.454 h	294
-3.442 h	210
-3.04 h	620
-2.832 h	741
-1.998 h	1360
-1.982 h	1680
-1.033 h	2270
-0.8992 h	2830
